Assay results taken from PubChem BioAssay AID2152 (The Scripps Research Institute Molecular Screening Center, 2009).
In all, about 2,300 compounds went through this assay and about 25 (1%) were called active.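 The calls were made as follows: active = mean inhibition over three replicate wells above the hit threshold derived in the earlier primary screen (cut at about 45% in these data); inactive = the rest.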 The entries come from a sample that favours actives as a whole.

system: Hepatitis C virus core protein (core106 dimerization); assay: inhibitors of HCV core protein dimerization, confirmation, biochemical, TR-FRET, triplicate (AID 2152); conditions: TR-FRET GST-/Flag-core106 dimerization, HTRF; at 5 µM; stronger effect = higher value;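 also: 0% = DMSO wells and 100% = unlabelled core106 competitor control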
How it was run: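 Test system – GST- and Flag-tagged HCV core106 peptides, dimerization via antibody TR-FRET · Amount – 17 nM Flag- plus 13.5 nM GST-core106 · Schedule – 4 h incubation, 22.5 °C · Compound dosing – one 5 µM dose, 0.5% DMSO · Detection – TR-FRET, 340 nm excitation, 671/617 nm emission · Reagent – Eu(K)-anti-GST plus XL665-anti-FLAG antibodies · Read-out basis – percent inhibition from emission ratio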

Structure (SMILES) | inhibition
Cc1ccccc1N1C(S)=C(C#N)C(=O)NC1c1ccco1 (stereo not given) | 9.88% (inactive)
O=C(Nc1nnc(-c2ccccc2Cl)o1)c1nc2ccccc2s1 | -8.09% (inactive)
Cc1cc(C)c(S(=O)(=O)N2CCOC2CNC(=O)C(=O)NCCc2ccc(S(N)(=O)=O)cc2)c(C)c1 (stereo not given) | -0.31% (inactive)
COc1ccc(-c2cc(C(=O)Nc3sc4c(c3C#N)CCCC4)c3ccccc3n2)cc1OC | -1.02% (inactive)
Cc1ccc2[nH]c(=O)c(CN(Cc3ccc4c(c3)OCO4)Cc3nnnn3Cc3ccco3)cc2c1 | -2.73% (inactive)
Cc1cc(Cl)ccc1OC(C)C(=O)Nc1ccc(S(=O)(=O)Nc2cnc3ccccc3n2)cc1 (stereo not given) | -3.49% (inactive)
CCOC(=O)c1cccc(NC(=O)C2CCCN(c3nnc(N4CCCC4=O)s3)C2)c1 (stereo not given) | -7.1% (inactive)
COc1ccc(C(=O)N/N=C(\C)c2ccc3c(c2)C2C=CCC2C(c2ccccc2)N3)cc1 (stereo not given) | 1.09% (inactive)
O=c1[nH]c(C(Cl)Cl)nc2sc3c(c12)CCN(Cc1ccccc1)C3 | 14.3% (inactive)
O=c1cc(-c2ccccc2Cl)c2c([nH]1)CCC2 | -2.22% (inactive)
Cc1cc(C#N)c(C)n1-c1cc(S(=O)(=O)N2CCOCC2)ccc1N1CCCC1 | 2.12% (inactive)
O=C(Nc1ccc2c(c1)OCO2)c1cc(-c2cccnc2)nc2ccccc12 | -0.48% (inactive)
CCCCc1nc2sc3c(SCC(=O)NCc4ccco4)ncnc3c2c2c1CCC2 | 52.8% (active)
COc1ccc(CC(=O)Nc2ccc(-c3nnc(-c4ccccc4)o3)cc2)cc1OC | 56.3% (active)
CN(CC(=O)Nc1sccc1C#N)C1CCCCC1 | 6.43% (inactive)
Cc1ccc(OCC(=O)c2cc(C)c(C)cc2C)c([N+](=O)[O-])n1 | -9.54% (inactive)
O=C(COc1ccccc1)Nc1ccc(-c2nnc(-c3ccco3)o2)cc1 | 21.3% (inactive)
CC[C@@H](C)CN1C(=O)N[C@@H](c2ccccc2)C(C(C)=O)=C1C | 5.08% (inactive)
CC(C)Cn1c(-c2ccccc2)nc(=S)c2c1CCCC2 | 2.05% (inactive)
CC(=O)Oc1ccc(C(=O)[C@H]2[C@H]3C(=O)N(c4ccccc4)C(=O)[C@H]3[C@@H]3C=CC=NN32)cc1 | -1.31% (inactive)
CC1CC1C(=O)Nc1nc(-c2cccs2)c(-c2cccs2)s1 (stereo not given) | 7.18% (inactive)
CCN(CC)c1ccc(/C=N/NC(=O)Cc2nnc(NC(=O)Nc3ccccc3)s2)cc1 | -1.4% (inactive)

Structure (SMILES) | inhibition
Cc1ccc(C2C(C#N)=C(N)Oc3c2sc2ccccc32)o1 (stereo not given) | 14% (inactive)
CCN(CC(=O)Nc1c(F)cccc1F)C(=O)c1cccc(-n2cccc2)c1 | 3.91% (inactive)
O=C1CC(c2ccco2)Cc2nc(N3CCc4ccccc4C3)ncc21 (stereo not given) | 0.9% (inactive)
O=C(c1ccco1)N1CCN(c2nc(C3CC3)nc3c2nnn3Cc2ccccc2Cl)CC1 | -2.25% (inactive)
CS(=O)(=O)N1CCc2cc(-c3csc(NC(=O)C(c4ccccc4)c4ccccc4)n3)ccc21 | -5% (inactive)
Cc1sccc1C1C(C#N)=C(N)SC(N)=C1C#N | 32.6% (inactive)
Cc1ccc2nc(N3CCN(S(=O)(=O)c4ccc5c(c4)OCCO5)CC3)c(C#N)cc2c1 | 14.6% (inactive)
Cc1oc(-c2ccc(Cl)cc2)cc1-c1nn2c(-c3ccoc3C)nnc2s1 | 52.5% (active)
COc1cccc(NC(=O)c2cc(-c3ccc(C)o3)nc3ccccc23)c1 | -3.59% (inactive)
COc1ccc(/C=N\NS(=O)(=O)c2ccc(Cl)cc2)cc1COc1ccccc1[N+](=O)[O-] | -7.14% (inactive)
Cc1ccc(C)c(NC(=O)CSc2nc3nc(-c4cccs4)cc(C(F)(F)F)c3c(=O)[nH]2)c1 | 4.9% (inactive)
Cc1cccc(N2CC(C(=O)Nc3nnc(SCc4ccccn4)s3)CC2=O)c1 (stereo not given) | 21.3% (inactive)
Cc1ccc(-c2csc(N3N=C(c4ccccc4)/C(=C\c4ccc(N(C)C)cc4)C3=O)n2)cc1 | 1.99% (inactive)
COc1ccc(CC(=O)OCC(=O)Nc2ncc(Cl)cc2Cl)cc1 | -1.83% (inactive)
O=C(N/N=C/c1ccc([N+](=O)[O-])o1)c1cn(-c2ccccc2)nc1-c1ccc(Cl)cc1 | -1.11% (inactive)
CNC(=O)COC(=O)c1cc(-c2ccco2)nc2ccccc12 | 12.2% (inactive)
COC(=O)/C=c1/s/c(=C(\C#N)C(=O)NCc2ccco2)n(-c2ccc(C)cc2)c1=O | -4.05% (inactive)
O=C(NC(=S)Nc1ccc(-c2ccc(CO)o2)cc1)c1cccs1 | -8.29% (inactive)
CC1CCCCC12NC(=O)N(CC(=O)c1ccc[nH]1)C2=O (stereo not given) | -2.48% (inactive)
Cc1cc(C)c2nc(-c3ccccn3)cc(C(=O)Nc3ccc(S(=O)(=O)Nc4cc(C)on4)cc3)c2c1 | 14.4% (inactive)
COc1ccc(NS(=O)(=O)c2ccc(O)c(NC(=O)c3cc4c(C)nn(-c5ccc(F)cc5)c4s3)c2)cc1 | -2.83% (inactive)
O=C(N/N=C/c1ccc(N2CCCCC2)o1)C(O)(c1ccccc1)c1ccccc1 | -3.6% (inactive)

Structure (SMILES) | inhibition
O=C(/C=C/c1ccc(Br)o1)OCc1nc2ccsc2c(=O)[nH]1 | 46% (active)
CN(C)c1ccc(/C=C/C=C2/SC(=S)N(c3ccccc3)C2=O)cc1 | -12.6% (inactive)
O=C(OCC(=O)c1ccc(Cl)s1)c1cnccn1 | 1.14% (inactive)
Cc1c(C(=O)Nc2ccc(Cl)cc2)c2ccccn2c1C(=O)c1ccc([N+](=O)[O-])cc1 | -5.31% (inactive)
COc1cc(C(=O)NCC(=O)OCC(=O)c2cccc3ccccc23)cc(OC)c1OC | -3.85% (inactive)
CCCN(CCC)C(=O)c1cc(-c2ccc3c(c2)OCO3)nc2ccccc12 | -2.46% (inactive)
O=C(Nc1ccc(N2CCCC2)c(Cl)c1)c1ccc2c(c1)OCCO2 | -0.93% (inactive)
COc1ccccc1NS(=O)(=O)c1cc(NC(=O)Nc2ccc(Cl)cc2Cl)ccc1N1CCCCC1 | -5.21% (inactive)
COc1ccc(/C=C/C(=O)Nc2cc(C)nn2-c2nc3ccccc3n2Cc2cccc([N+](=O)[O-])c2)cc1 | -5.15% (inactive)
CCN(CC(=O)Nc1c(F)cccc1F)C(=O)/C=C/c1ccc2ccccc2n1 | 62.5% (active)
O=C1c2c(O)cccc2Cc2cccc(O)c21 | 53.6% (active)
COc1ccc(/C=C2\SC(=S)N(NC(=O)c3csc4c3CCCC4)C2=O)cc1 | -8.8% (inactive)
N#CC(=C1CCCC1)c1nc(-c2ccccc2O)cs1 | -2% (inactive)
CC1CCc2sc(C(=O)N/N=C/c3ccc([N+](=O)[O-])cc3)cc2C1 (stereo not given) | -11.5% (inactive)
O=C(Nc1ccc(Cl)c(Cl)c1)Nc1nnc(-c2ccncc2)s1 | 38.8% (inactive)
Cc1ccc(Cn2c(C(C)Nc3nc(-c4ccc(Cl)c([N+](=O)[O-])c4)cs3)nc3cc(C(F)(F)F)ccc32)cc1 (stereo not given) | 5.29% (inactive)
Cc1[nH]c2ccccc2c1CCNC(=O)c1ccc2c(c1[N+](=O)[O-])C(=O)c1ccccc1C2=O | -6.67% (inactive)
COc1ccc(C2C(C#N)=C(N)SC(N)=C2C#N)cc1OC | 2.28% (inactive)
Cc1ccc(-c2cc(C(F)F)n3ncc(C(=O)Nc4c(C)nn(Cc5ccccc5Cl)c4C)c3n2)cc1 | 0.26% (inactive)
CN1CCc2c(sc3c2c(=O)n(-c2ccccc2)c2nnc(SCc4ccccc4)n32)C1 | 3.83% (inactive)
CN(CC(=O)Nc1ccc(F)cc1)C(=O)c1cc(-c2ccco2)nc2ccccc12 | 13.3% (inactive)
